Source: article PMC4874899 (Cell chemical biology, 2016)

What was measured:
cells [1] = assay: Cytosolic penetration / endosomal escape by fluorescence microscopy; format: cell-based; conditions: retro-2 20 µM, 30 min prior to dfTAT (3 µM, 1 h)
How it was run: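 Cells at 80–90% confluency (48 h) pretreated 30 min with 20 µM retro-2, then 3 µM dfTAT for 1 h at 37 °C in serum-free L-15. Washed with heparin-containing L-15 (1 mg/mL); SYTOX (5 µM) stained cells excluded. Imaged at 37 °C; % nucleoli-positive cells of bright-field total, >500 cells per experiment, triplicates; t-test.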

[2] = tested on: mEmerald-TGOLN2 transport; assay: Retrograde transport of the TGN marker mEmerald-TGOLN2; format: cell-based; conditions: retro-2 20 µM
cells [3] = conditions: ref Gao et al., 2009; Gillmeister et al., 2011; Lee et al., 2010; cited from earlier work
[4] = tested on: L.E. LUVs (77:19:4 BMP:PC:PE); conditions: monomeric TAT; ref Yang et al., 2010; cited from earlier work

Cc1ccc(C=Nc2ccccc2C(=O)Nc2ccccc2)s1 [retro-2]
effect on dfTAT-mediated endosomal escape (cells [1]): had no effect on dfTAT-mediated escape
inhibition of transport of TGN marker mEmerald-TGOLN2 [2]: capable of inhibiting the transport

RKKRRQRRR [TAT]
escape from the endocytic pathway (cells [3]): only at a very low efficiency
effect on BMP-containing liposomes [4]: leaky fusion
